Laboratory results taken from ChEMBL document CHEMBL4340558, “Synthesis, biological evaluation, and molecular docking study of sulfonate derivatives as nucleotide pyrophosphatase/phosphodiesterase (NPP) inhibitors” (Bioorg Med Chem, 2019).
pIC50: −log10 of the molar value.

What was measured:
[1] = target: T1, Ectonucleotide pyrophosphatase/phosphodiesterase family member 1 (Homo sapiens, UniProt P22413); experiment: Inhibition of human NPP1 expressed in African green monkey COS7 cell membranes pre-incubated for 10 mins before pNP-TMP substrate addition and further incubated for 15 mins by colorimetric method
T1 sequence (P22413 whole entry): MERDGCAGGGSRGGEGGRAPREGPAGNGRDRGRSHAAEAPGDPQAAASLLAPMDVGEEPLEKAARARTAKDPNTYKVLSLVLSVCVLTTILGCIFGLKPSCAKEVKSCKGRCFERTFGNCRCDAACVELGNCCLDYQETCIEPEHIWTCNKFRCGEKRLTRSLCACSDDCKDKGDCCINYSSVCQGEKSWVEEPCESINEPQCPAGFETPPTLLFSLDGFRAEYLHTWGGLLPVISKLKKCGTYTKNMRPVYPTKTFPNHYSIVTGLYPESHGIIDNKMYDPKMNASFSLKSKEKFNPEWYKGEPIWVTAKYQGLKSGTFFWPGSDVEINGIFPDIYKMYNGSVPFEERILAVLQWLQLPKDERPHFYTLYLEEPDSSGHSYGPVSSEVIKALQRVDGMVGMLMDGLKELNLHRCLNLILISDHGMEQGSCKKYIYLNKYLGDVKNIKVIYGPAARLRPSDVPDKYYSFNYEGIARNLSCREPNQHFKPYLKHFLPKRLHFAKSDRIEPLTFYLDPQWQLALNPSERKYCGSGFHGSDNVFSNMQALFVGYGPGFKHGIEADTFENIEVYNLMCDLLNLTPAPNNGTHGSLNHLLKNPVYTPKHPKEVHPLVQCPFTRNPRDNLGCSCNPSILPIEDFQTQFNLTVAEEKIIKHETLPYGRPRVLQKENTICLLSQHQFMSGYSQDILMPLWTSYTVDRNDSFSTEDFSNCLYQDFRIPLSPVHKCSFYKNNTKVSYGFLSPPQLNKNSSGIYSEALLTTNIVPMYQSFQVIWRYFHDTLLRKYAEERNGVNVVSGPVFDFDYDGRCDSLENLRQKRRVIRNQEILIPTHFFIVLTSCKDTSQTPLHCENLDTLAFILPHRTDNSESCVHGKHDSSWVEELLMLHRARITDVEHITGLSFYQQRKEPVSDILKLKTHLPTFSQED

Autotaxin [2] = target: T2, Autotaxin (Homo sapiens, UniProt Q13822); experiment: Inhibition of human NPP2 expressed in African green monkey COS7 cell membranes pre-incubated for 5 mins before pNP-TMP substrate addition and further incubated for 35 mins by colorimetric method relative to untreated control; set-up: concentration or dose not given beside the values
Procedure, shortened: (§1)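 Single-point screen at 100 µM test compound, added from a 1 mM stock in 10% DMSO. Buffer was 50 mM Tris-HCl, 5 mM MgCl2, 0.1 mM ZnCl2, pH 9.5, at 37 °C. pNP-TMP substrate was 400 µM for NPP1, 500 µM for NPP2, 600 µM for NPP3. Absorbance at 405 nm was read before and after substrate addition. Percent inhibition was determined in triplicate.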

[3] = target: T3, Ectonucleotide pyrophosphatase/phosphodiesterase family member 3 (Homo sapiens, UniProt O14638); experiment: Inhibition of human NPP3 expressed in African green monkey COS7 cell membranes pre-incubated for 10 mins before pNP-TMP substrate addition and further incubated for 15 mins by colorimetric method
T3 sequence (O14638 whole entry): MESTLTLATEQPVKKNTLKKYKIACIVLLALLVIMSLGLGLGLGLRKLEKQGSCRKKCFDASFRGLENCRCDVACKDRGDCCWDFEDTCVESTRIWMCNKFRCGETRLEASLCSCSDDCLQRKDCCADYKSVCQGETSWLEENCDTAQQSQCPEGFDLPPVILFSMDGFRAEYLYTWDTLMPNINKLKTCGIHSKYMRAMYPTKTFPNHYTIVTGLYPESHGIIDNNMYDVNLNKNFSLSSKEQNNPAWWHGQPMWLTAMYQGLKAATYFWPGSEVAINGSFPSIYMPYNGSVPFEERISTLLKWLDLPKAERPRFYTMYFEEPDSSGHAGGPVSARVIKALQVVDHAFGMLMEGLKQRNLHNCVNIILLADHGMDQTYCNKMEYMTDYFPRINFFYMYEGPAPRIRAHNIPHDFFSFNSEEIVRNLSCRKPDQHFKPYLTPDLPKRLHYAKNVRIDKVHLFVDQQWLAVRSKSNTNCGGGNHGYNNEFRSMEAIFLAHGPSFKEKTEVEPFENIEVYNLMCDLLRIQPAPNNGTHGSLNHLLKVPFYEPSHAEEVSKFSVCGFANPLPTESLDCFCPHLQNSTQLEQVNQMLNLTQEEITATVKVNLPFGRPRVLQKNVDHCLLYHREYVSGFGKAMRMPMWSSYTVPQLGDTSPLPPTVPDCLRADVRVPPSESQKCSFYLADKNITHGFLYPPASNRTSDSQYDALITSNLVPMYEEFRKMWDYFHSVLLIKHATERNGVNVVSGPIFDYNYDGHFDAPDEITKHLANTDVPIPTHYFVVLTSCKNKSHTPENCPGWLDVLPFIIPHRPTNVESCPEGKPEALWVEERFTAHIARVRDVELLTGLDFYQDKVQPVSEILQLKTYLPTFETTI

Autotaxin [4] = target: T2, Autotaxin; experiment: Inhibition of human NPP2 expressed in African green monkey COS7 cell membranes pre-incubated for 5 mins before pNP-TMP substrate addition and further incubated for 35 mins by colorimetric method
Procedure, shortened: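 Colorimetric assay in 50 mM Tris-HCl, 5 mM MgCl2, 0.1 mM ZnCl2, pH 9.5, at 37 °C. Enzyme amounts: NPP1 35 ng, NPP2 338 ng, NPP3 37 ng. Pre-read at 405 nm was taken, then pNP-TMP was added: 400 µM for NPP1, 500 µM for NPP2, 600 µM for NPP3. A second 405 nm read followed. Runs were in triplicate. IC50 came from serial dilutions by non-linear curve fitting.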

[5] = target: T4, Ectonucleotide pyrophosphatase/phosphodiesterase family member 3 (Homo sapiens) (UniProt O14638); experiment: Inhibition of human NPP3 expressed in African green monkey COS7 cell membranes pre-incubated for 10 mins before pNP-TMP substrate addition and further incubated for 15 mins by colorimetric method relative to untreated control; set-up: concentration or dose not given beside the values; procedure, shortened: as §1
T4 sequence (whole entry): T3 sequence (O14638 whole entry)

[6] = target: T5, Ectonucleotide pyrophosphatase/phosphodiesterase family member 1 (Homo sapiens) (UniProt P22413); experiment: Inhibition of human NPP1 expressed in African green monkey COS7 cell membranes pre-incubated for 10 mins before pNP-TMP substrate addition and further incubated for 15 mins by colorimetric method relative to untreated control; set-up: concentration or dose not given beside the values; procedure, shortened: as §1
T5 sequence (whole entry): T1 sequence (P22413 whole entry)

[7] = target: T4, Ectonucleotide pyrophosphatase/phosphodiesterase family member 3 (Homo sapiens); experiment: Potency index, ratio of IC50 for suramin to IC50 for test compound for inhibition of human NPP3 expressed in African green monkey COS7 cell membranes pre-incubated for 10 mins before pNP-TMP substrate addition and further incubated for 15 mins by colorimetric method

Row | pIC50 [1] | inhibition (Autotaxin [2]) | pIC50 [3] | pIC50 (Autotaxin [4]) | inhibition [5] | inhibition [6] | Ratio IC50 [7] | SMILES
1 | 4.86 | 28% | 5.18 |  |  |  |  | O=C(Nc1ccc(OS(=O)(=O)c2ccccc2)cc1)C1CCCCCC1
2 | 5.83 | 33% | 4.87 |  |  |  |  | O=C(Nc1ccc(OS(=O)(=O)c2ccc(F)cc2)cc1)c1ccc2ccccc2c1
3 | 5.74 | 31% | 5.82 |  |  |  |  | CC(C)(C)c1ccc(S(=O)(=O)Oc2ccc(NC(=O)c3ccc(Cl)cc3)cc2)cc1
4 | 5.02 |  | 5.56 | < 4.00 |  |  |  | O=C(Nc1ccc(OS(=O)(=O)c2ccccc2)cc1)c1ccc(Cl)cc1
5 | 5.66 | 38% |  |  | 49% |  |  | CC(C)(C)c1ccc(S(=O)(=O)Oc2ccc(NC(=O)c3ccc4ccccc4c3)cc2)cc1
6 | 4.33 | 38% | 5.76 |  |  |  |  | O=C(Nc1ccc(OS(=O)(=O)c2ccccc2)cc1)C1CCCC1
7 | 6.37 | 24% | 6.59 |  |  |  |  | Cc1ccc(S(=O)(=O)Oc2ccc(NC(=O)C3CCCCCC3)cc2)cc1
8 | 5.84 |  | 5.79 | 5.11 |  |  |  | Cc1ccc(S(=O)(=O)Oc2ccc(NC(=O)c3ccc(Cl)cc3)cc2)cc1
9 |  |  | 6.67 | 6.17 |  | 29% | 6 | O=C(Nc1ccc(OS(=O)(=O)c2ccc(C(F)(F)F)cc2)cc1)C1CCCCCCC1
10 |  | 23% |  |  | 37% | 29% |  | CC(C)c1cc(C(C)C)c(S(=O)(=O)Oc2ccc(NC(=O)C3CCCCCC3)cc2)c(C(C)C)c1
11 |  | 27% |  |  | 39% | 43% |  | Cc1ccc(S(=O)(=O)Oc2ccc(NC(=O)C3CCCCC3)cc2)cc1
12 | 5.09 |  | 6.07 | 4.87 |  |  |  | Cc1ccc(S(=O)(=O)Oc2ccc(NC(=O)C3CCCC3)cc2)cc1
13 | 6.01 | 24% | 5.92 |  |  |  |  | CC(C)c1cc(C(C)C)c(S(=O)(=O)Oc2ccc(NC(=O)c3ccc(Cl)cc3)cc2)c(C(C)C)c1
14 |  |  | 5.64 | 5.31 |  | 39.3% |  | O=C(Nc1ccc(OS(=O)(=O)c2ccc(F)cc2)cc1)C1CCCCCC1
15 |  |  |  | 5.10 | 23% | 24% |  | Cc1ccc(S(=O)(=O)Oc2ccc(NC(=O)c3ccc4ccccc4c3)cc2)cc1
16 | 5.83 |  | 4.33 | 5.41 |  |  |  | CC(C)(C)c1ccc(S(=O)(=O)Oc2ccc(NC(=O)C3CCCCCC3)cc2)cc1
17 | 4.93 |  | 5.97 | 4.62 |  |  |  | O=C(Nc1ccc(OS(=O)(=O)c2ccccc2)cc1)C1CCCCC1
18 | 5.95 | 22% | 5.27 |  |  |  |  | O=C(Nc1ccc(OS(=O)(=O)c2ccc(C(F)(F)F)cc2)cc1)c1ccc2ccccc2c1
19 | 4.67 |  | 5.47 | 5.97 |  |  |  | O=C(Nc1ccc(OS(=O)(=O)c2ccc(C(F)(F)F)cc2)cc1)c1ccc(Cl)cc1

Row | pIC50 [1] | inhibition (Autotaxin [2]) | pIC50 [3] | pIC50 (Autotaxin [4]) | inhibition [5] | inhibition [6] | Ratio IC50 [7] | SMILES
20 | 6.41 |  | 5.75 | 5.80 |  |  |  | O=C(Nc1ccc(OS(=O)(=O)c2ccc(C(F)(F)F)cc2)cc1)C1CCCCC1
21 | 6.37 | 34% | 5.59 |  |  |  |  | O=C(Nc1ccc(OS(=O)(=O)c2ccc(C(F)(F)F)cc2)cc1)C1CCCCCC1
22 | 6.25 | 37% | 6.60 |  |  |  |  | O=C(Nc1ccc(OS(=O)(=O)c2ccc(F)cc2)cc1)C1CCCCC1
23 | 5.79 |  | 6.43 | 5.74 |  |  |  | CCS(=O)(=O)Oc1ccc(NC(=O)C2CCCCC2)cc1
24 |  |  |  | 4.18 | 47% | 45% |  | O=C(Nc1ccc(OS(=O)(=O)c2ccccc2)cc1)C1CCCCCCC1
25 | 5.54 |  |  | 4.70 | 46% |  |  | O=C(Nc1ccc(OS(=O)(=O)c2ccc(F)cc2)cc1)c1ccc(Cl)cc1
26 | 5.24 |  | 5.99 | 5.83 |  |  |  | O=C(Nc1ccc(OS(=O)(=O)c2ccc(F)cc2)cc1)C1CCCC1
27 | 5.72 | 33% | 5.87 |  |  |  |  | CS(=O)(=O)Oc1ccc(NC(=O)C2CCCCC2)cc1
28 |  | 46% |  |  | 30% | 30% |  | CC(C)c1cc(C(C)C)c(S(=O)(=O)Oc2ccc(NC(=O)C3CCCCCCC3)cc2)c(C(C)C)c1
29 | 5.46 |  | 5.62 | 4.58 |  |  |  | CCCS(=O)(=O)Oc1ccc(NC(=O)C2CCCCC2)cc1
30 | 5.46 | 42% | 5.54 |  |  |  |  | CC(C)c1cc(C(C)C)c(S(=O)(=O)Oc2ccc(NC(=O)c3ccc4ccccc4c3)cc2)c(C(C)C)c1
31 | 5.78 | 42% | 5.57 |  |  |  |  | CC(C)(C)c1ccc(S(=O)(=O)Oc2ccc(NC(=O)C3CCCC3)cc2)cc1
32 | 5.03 |  | 4.69 | 4.55 |  |  |  | O=C(Nc1ccc(OS(=O)(=O)c2ccccc2)cc1)c1ccc2ccccc2c1
33 |  |  |  | 5.61 | 42% | 37% |  | O=C(Nc1ccc(OS(=O)(=O)c2cccc3cccnc23)cc1)c1ccc2ccccc2c1
34 | 5.59 | 39% | 6.09 |  |  |  |  | CC(C)(C)c1ccc(S(=O)(=O)Oc2ccc(NC(=O)C3CCCCC3)cc2)cc1
35 |  | 49% |  |  | 46% | 40% |  | CC(C)(C)c1ccc(S(=O)(=O)Oc2ccc(NC(=O)C3CCCCCCC3)cc2)cc1
36 |  |  |  | 4.10 | 35% | 43% |  | Cc1ccc(S(=O)(=O)Oc2ccc(NC(=O)C3CCCCCCC3)cc2)cc1
37 | 5.95 |  | 5.40 | 6.18 |  |  |  | O=C(Nc1ccc(OS(=O)(=O)c2ccc(C(F)(F)F)cc2)cc1)C1CCCC1
